Reference: ChEMBL document CHEMBL5058577, “EUbOPEN Chemogenomics Library 2 (Multiplex)” (2022)

Tested on: Fibroblast
Test: Multiplex assay against human fibroblast
Format: toxicity, cell-based
Summary of the method: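 Compound was added to live cells that had been stained at seeding with Hoechst33342, BioTracker Green Microtubule Cytoskeleton Dye, MitoTracker Red and Annexin V Alexa Fluor 680, and imaging followed on a CQ1 microscope at 37°C and 5% CO2. CellPathfinder machine-learning gating divided cells into Hoechst high-intensity objects or normal cells, normal cells into healthy, pyknosed or fragmented nuclei, and pyknosed cells into mitotic or apoptotic. Tubulin, mitochondrial-mass and membrane-permeability phenotypes are per cents of healthy-nucleus cells.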

[1] = 12 h, 1 µM, compound concentration 1 uM, replicate 1
[2] = 12 h, 1 µM, compound concentration 1 uM, replicate 2
[3] = 12 h, 10 µM, compound concentration 10 uM, replicate 1
[4] = 12 h, 10 µM, compound concentration 10 uM, replicate 2
[5] = 24 h, 1 µM, compound concentration 1 uM, replicate 1
[6] = 24 h, 1 µM, compound concentration 1 uM, replicate 2
[7] = 24 h, 10 µM, compound concentration 10 uM, replicate 1
[8] = 24 h, 10 µM, compound concentration 10 uM, replicate 2
[9] = 48 h, 1 µM, compound concentration 1 uM, replicate 1
[10] = 48 h, 1 µM, compound concentration 1 uM, replicate 2
[11] = 48 h, 10 µM, compound concentration 10 uM, replicate 1
[12] = 48 h, 10 µM, compound concentration 10 uM, replicate 2

## COc1ccc2c(c1)C(C(=O)N(Cc1ccc(N(C)C)cc1)c1ccc(C(C)C)cc1)CCC2.Cl (configuration not stated)
[1]
  Population Apoptotic (%): 57%
  Population Fragmented Nuclei (%): 15%
  Population Healthy Nuclei (%): 72%
  Population Hoechst High Intensity Objects (%): 1%
  Population Membrane Permeable-Phenotype (%): 1%
  Population Mitochondria Different-Phenotype (%): 7%
  Population Mitotic Cells (%): 42%
  Population Normal (%): 98%
  Population Pyknosed Nuclei (%): 11%
  Population Tubulin-Different-Phenotype (%): 22%
  Total Cell Count: 163
[2]
  Population Apoptotic (%): 45%
  Population Fragmented Nuclei (%): 20%
  Population Healthy Nuclei (%): 55%
  Population Hoechst High Intensity Objects (%): 5%
  Population Membrane Permeable-Phenotype (%): 5%
  Population Mitochondria Different-Phenotype (%): 15%
  Population Mitotic Cells (%): 54%
  Population Normal (%): 94%
  Population Pyknosed Nuclei (%): 23%
  Population Tubulin-Different-Phenotype (%): 57%
  Total Cell Count: 138
[3]
  Population Apoptotic (%): 58%
  Population Fragmented Nuclei (%): 17%
  Population Healthy Nuclei (%): 69%
  Population Hoechst High Intensity Objects (%): 1%
  Population Membrane Permeable-Phenotype (%): 0%
  Population Mitochondria Different-Phenotype (%): 12%
  Population Mitotic Cells (%): 41%
  Population Normal (%): 98%
  Population Pyknosed Nuclei (%): 13%
  Population Tubulin-Different-Phenotype (%): 67%
  Total Cell Count: 181
[4]
  Population Apoptotic (%): 53%
  Population Fragmented Nuclei (%): 38%
  Population Healthy Nuclei (%): 51%
  Population Hoechst High Intensity Objects (%): 2%
  Population Membrane Permeable-Phenotype (%): 6%
  Population Mitochondria Different-Phenotype (%): 14%
  Population Mitotic Cells (%): 46%
  Population Normal (%): 97%
  Population Pyknosed Nuclei (%): 10%
  Population Tubulin-Different-Phenotype (%): 77%
  Total Cell Count: 148
[5]
  Population Apoptotic (%): 55%
  Population Fragmented Nuclei (%): 11%
  Population Healthy Nuclei (%): 77%
  Population Hoechst High Intensity Objects (%): 1%
  Population Membrane Permeable-Phenotype (%): 0%
  Population Mitochondria Different-Phenotype (%): 5%
  Population Mitotic Cells (%): 44%
  Population Normal (%): 98%
  Population Pyknosed Nuclei (%): 11%
  Population Tubulin-Different-Phenotype (%): 25%
  Total Cell Count: 156
[6]
  Population Fragmented Nuclei (%): 19%
  Population Healthy Nuclei (%): 59%
  Population Hoechst High Intensity Objects (%): 3%
  Population Membrane Permeable-Phenotype (%): 2%
  Population Mitochondria Different-Phenotype (%): 11%
  Population Normal (%): 96%
  Population Pyknosed Nuclei (%): 20%
  Population Tubulin-Different-Phenotype (%): 41%
  Total Cell Count: 136
[7]
  Population Apoptotic (%): 50%
  Population Fragmented Nuclei (%): 17%
  Population Healthy Nuclei (%): 72%
  Population Hoechst High Intensity Objects (%): 3%
  Population Membrane Permeable-Phenotype (%): 0%
  Population Mitochondria Different-Phenotype (%): 15%
  Population Mitotic Cells (%): 50%
  Population Normal (%): 96%
  Population Pyknosed Nuclei (%): 10%
  Population Tubulin-Different-Phenotype (%): 63%
  Total Cell Count: 180
[8]
  Population Apoptotic (%): 42%
  Population Fragmented Nuclei (%): 39%
  Population Healthy Nuclei (%): 55%
  Population Hoechst High Intensity Objects (%): 2%
  Population Membrane Permeable-Phenotype (%): 2%
  Population Mitochondria Different-Phenotype (%): 12%
  Population Mitotic Cells (%): 57%
  Population Normal (%): 97%
  Population Pyknosed Nuclei (%): 4%
  Population Tubulin-Different-Phenotype (%): 85%
  Total Cell Count: 148
[9]
  Population Apoptotic (%): 66%
  Population Fragmented Nuclei (%): 17%
  Population Healthy Nuclei (%): 75%
  Population Hoechst High Intensity Objects (%): 1%
  Population Membrane Permeable-Phenotype (%): 1%
  Population Mitochondria Different-Phenotype (%): 3%
  Population Mitotic Cells (%): 33%
  Population Normal (%): 98%
  Population Pyknosed Nuclei (%): 6%
  Population Tubulin-Different-Phenotype (%): 27%
  Total Cell Count: 180
[10]
  Population Apoptotic (%): 52%
  Population Fragmented Nuclei (%): 26%
  Population Healthy Nuclei (%): 61%
  Population Membrane Permeable-Phenotype (%): 5%
  Population Mitochondria Different-Phenotype (%): 13%
  Population Mitotic Cells (%): 47%
  Population Pyknosed Nuclei (%): 12%
  Population Tubulin-Different-Phenotype (%): 46%
  Total Cell Count: 152
[11]
  Population Apoptotic (%): 71%
  Population Fragmented Nuclei (%): 21%
  Population Healthy Nuclei (%): 71%
  Population Hoechst High Intensity Objects (%): 4%
  Population Membrane Permeable-Phenotype (%): 0%
  Population Mitochondria Different-Phenotype (%): 8%
  Population Mitotic Cells (%): 28%
  Population Normal (%): 95%
  Population Pyknosed Nuclei (%): 7%
  Population Tubulin-Different-Phenotype (%): 71%
  Total Cell Count: 203
[12]
  Population Apoptotic (%): 75%
  Population Fragmented Nuclei (%): 45%
  Population Healthy Nuclei (%): 52%
  Population Hoechst High Intensity Objects (%): 0%
  Population Membrane Permeable-Phenotype (%): 3%
  Population Mitotic Cells (%): 25%
  Population Normal (%): 99%
  Population Pyknosed Nuclei (%): 2%
  Population Tubulin-Different-Phenotype (%): 81%
  Total Cell Count: 174
